In ChEMBL document CHEMBL1154688, “Selective Kv1.5 blockers: development of (R)-1-(methylsulfonylamino)-3-[2-(4-methoxyphenyl)ethyl]-4-(4-methoxyphenyl)-2-imidazolidinone (KVI-020/WYE-160020) as a potential treatment for atrial arrhythmia” (J Med Chem, 2009):
≈ marks a conversion by molar mass, not a printed value.

Assays:
[1] = target: Potassium voltage-gated channel subfamily A member 5 (Homo sapiens, UniProt P22460); test: Inhibition of human Kv1.5 expressed in CHO cells by patch-clamp technique; assay type: cell-based
Chain of Potassium voltage-gated channel subfamily A member 5 (P22460 whole entry): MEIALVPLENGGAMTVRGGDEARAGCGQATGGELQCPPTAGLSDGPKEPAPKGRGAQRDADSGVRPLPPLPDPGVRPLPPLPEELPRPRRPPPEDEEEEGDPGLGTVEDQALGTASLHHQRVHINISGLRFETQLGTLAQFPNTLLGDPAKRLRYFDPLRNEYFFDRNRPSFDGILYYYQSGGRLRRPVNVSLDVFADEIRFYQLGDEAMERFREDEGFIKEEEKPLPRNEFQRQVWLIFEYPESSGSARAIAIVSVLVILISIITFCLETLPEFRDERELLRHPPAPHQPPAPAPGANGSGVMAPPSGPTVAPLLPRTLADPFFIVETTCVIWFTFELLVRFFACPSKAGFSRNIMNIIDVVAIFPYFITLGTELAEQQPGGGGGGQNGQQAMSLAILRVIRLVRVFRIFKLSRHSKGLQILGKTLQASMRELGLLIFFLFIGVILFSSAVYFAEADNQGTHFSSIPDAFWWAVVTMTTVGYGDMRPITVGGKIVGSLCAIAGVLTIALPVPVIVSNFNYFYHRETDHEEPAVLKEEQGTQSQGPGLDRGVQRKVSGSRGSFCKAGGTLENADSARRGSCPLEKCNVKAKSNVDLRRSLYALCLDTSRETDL
How it was run: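 Human Kv1.5 stably expressed in CHO cells. IC50 was determined by automated patch clamp on the IonWorks platform.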

[2] = target: Voltage-gated inwardly rectifying potassium channel KCNH2 (Homo sapiens, UniProt Q12809); test: Inhibition of human ERG by patch-clamp technique
Chain of Voltage-gated inwardly rectifying potassium channel KCNH2 (Q12809 whole entry): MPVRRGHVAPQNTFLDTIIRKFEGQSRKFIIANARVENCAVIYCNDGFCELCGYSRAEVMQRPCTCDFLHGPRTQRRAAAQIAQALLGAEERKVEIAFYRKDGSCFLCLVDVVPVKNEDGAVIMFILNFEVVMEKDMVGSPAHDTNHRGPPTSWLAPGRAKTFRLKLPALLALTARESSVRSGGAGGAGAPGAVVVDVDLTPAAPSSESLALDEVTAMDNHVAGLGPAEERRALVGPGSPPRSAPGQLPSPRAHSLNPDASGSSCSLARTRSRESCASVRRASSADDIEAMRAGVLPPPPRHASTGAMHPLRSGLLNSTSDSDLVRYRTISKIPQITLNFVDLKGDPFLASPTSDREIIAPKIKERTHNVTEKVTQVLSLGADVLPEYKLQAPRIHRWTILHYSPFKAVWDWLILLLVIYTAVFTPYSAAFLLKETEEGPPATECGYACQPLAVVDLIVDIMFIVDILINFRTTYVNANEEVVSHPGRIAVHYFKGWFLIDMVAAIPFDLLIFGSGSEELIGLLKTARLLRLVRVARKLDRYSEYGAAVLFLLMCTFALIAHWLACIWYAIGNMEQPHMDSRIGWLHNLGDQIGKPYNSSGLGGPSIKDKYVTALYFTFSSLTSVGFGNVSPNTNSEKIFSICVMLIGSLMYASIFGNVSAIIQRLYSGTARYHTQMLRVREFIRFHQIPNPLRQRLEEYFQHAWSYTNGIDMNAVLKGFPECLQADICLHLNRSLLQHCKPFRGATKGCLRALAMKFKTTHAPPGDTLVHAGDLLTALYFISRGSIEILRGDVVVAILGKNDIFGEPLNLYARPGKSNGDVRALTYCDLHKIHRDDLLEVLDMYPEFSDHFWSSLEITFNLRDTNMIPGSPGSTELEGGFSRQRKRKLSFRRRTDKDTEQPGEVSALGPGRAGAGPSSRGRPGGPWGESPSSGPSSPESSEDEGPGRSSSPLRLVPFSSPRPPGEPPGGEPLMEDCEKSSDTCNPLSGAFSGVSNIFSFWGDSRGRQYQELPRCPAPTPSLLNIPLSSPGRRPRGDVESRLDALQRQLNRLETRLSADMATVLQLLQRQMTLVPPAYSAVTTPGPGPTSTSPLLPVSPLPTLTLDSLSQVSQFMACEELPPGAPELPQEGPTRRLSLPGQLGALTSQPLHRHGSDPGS

[3] = Aqueous solubility at pH 7.4 by direct UV method; assay type: physicochemical; settings: aqueous medium
How it was run: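 Solubility measured in pH 7.4 buffer with direct UV read-out.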

[4] = Metabolic stability in human liver microsomes assessed as half life; assay type: ADME, Microsome
How it was run: (§1)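 Test compound at 1 μM incubated with 1 mg/mL male beagle dog or male human liver microsomal protein. Half-life was determined from compound loss.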

CYP3A4 = CYP3A4 (Homo sapiens, UniProt P08684); test: Inhibition of CYP3A4 at 3 uM by fluorescent method; assay type: ADME
Chain of CYP3A4 (P08684 whole entry): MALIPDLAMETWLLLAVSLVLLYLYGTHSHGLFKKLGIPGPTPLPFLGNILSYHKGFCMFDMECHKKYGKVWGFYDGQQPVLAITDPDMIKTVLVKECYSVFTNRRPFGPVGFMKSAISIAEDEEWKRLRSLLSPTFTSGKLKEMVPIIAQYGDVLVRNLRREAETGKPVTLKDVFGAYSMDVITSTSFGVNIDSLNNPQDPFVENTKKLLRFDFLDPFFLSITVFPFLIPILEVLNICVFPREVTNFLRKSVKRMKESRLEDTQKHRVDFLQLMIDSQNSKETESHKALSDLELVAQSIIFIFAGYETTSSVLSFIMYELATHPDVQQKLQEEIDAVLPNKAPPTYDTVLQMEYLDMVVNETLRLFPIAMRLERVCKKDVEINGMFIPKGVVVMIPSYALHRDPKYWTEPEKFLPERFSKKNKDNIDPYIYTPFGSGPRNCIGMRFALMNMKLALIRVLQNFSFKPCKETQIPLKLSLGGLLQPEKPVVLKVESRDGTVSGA
How it was run: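 CYP3A4 inhibition measured by a fluorescent method.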

[5] = target: Sodium channel protein type 5 subunit alpha (Homo sapiens, UniProt Q14524); test: Inhibition of Nav1.5 expressed in CHO cells by patch-clamp technique; assay type: cell-based
How it was run: (§2)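 Electrophysiology IC50 measured in stably transfected cell lines: CHO for Nav1.5, Kv1.1, Kv1.3 and Kv4.3, and HEK for Cav1.3 and Cav1.2.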

[6] = target: Potassium voltage-gated channel subfamily A member 1 (Homo sapiens, UniProt Q09470); test: Inhibition of Kv1.1 expressed in CHO cells by patch-clamp technique; assay type: cell-based; how it was run: as §2
Chain of Potassium voltage-gated channel subfamily A member 1 (Q09470 whole entry): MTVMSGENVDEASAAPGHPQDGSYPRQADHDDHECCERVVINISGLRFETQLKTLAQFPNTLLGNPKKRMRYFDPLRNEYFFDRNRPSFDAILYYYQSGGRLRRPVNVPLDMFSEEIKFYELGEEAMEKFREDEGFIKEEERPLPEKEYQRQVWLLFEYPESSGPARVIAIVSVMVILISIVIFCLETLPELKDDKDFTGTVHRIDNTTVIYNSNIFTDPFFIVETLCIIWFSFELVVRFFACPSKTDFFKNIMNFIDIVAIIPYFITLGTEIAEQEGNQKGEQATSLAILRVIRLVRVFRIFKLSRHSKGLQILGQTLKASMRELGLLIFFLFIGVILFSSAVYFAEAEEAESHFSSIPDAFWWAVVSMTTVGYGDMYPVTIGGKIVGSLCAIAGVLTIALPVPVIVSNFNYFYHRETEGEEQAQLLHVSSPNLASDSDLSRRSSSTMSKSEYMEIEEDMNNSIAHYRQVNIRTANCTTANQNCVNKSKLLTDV

[7] = target: Potassium voltage-gated channel subfamily A member 3 (Homo sapiens, UniProt P22001); test: Inhibition of Kv1.3 expressed in CHO cells by patch-clamp technique; assay type: cell-based; how it was run: as §2
Chain of Potassium voltage-gated channel subfamily A member 3 (P22001 whole entry): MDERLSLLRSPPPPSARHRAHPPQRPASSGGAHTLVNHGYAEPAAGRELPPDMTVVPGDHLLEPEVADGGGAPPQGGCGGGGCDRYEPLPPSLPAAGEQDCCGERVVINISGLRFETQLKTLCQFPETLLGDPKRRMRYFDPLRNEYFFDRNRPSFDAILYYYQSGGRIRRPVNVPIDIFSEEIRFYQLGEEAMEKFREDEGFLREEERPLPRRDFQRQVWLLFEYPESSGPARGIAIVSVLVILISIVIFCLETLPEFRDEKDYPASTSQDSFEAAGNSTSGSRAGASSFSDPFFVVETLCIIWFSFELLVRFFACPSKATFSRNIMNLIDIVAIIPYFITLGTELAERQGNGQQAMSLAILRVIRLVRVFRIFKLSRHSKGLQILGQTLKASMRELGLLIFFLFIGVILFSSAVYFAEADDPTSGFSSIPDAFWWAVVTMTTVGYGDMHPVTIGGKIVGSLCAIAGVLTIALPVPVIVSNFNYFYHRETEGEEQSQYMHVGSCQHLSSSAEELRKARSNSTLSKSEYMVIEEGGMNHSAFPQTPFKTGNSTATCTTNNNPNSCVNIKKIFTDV

[8] = target: T1, A-type voltage-gated potassium channel KCND3 (Homo sapiens, UniProt Q9UK17); test: Inhibition of Kv4.3 expressed in CHO cells by patch-clamp technique; assay type: cell-based; how it was run: as §2
T1 sequence (Q9UK17 whole entry): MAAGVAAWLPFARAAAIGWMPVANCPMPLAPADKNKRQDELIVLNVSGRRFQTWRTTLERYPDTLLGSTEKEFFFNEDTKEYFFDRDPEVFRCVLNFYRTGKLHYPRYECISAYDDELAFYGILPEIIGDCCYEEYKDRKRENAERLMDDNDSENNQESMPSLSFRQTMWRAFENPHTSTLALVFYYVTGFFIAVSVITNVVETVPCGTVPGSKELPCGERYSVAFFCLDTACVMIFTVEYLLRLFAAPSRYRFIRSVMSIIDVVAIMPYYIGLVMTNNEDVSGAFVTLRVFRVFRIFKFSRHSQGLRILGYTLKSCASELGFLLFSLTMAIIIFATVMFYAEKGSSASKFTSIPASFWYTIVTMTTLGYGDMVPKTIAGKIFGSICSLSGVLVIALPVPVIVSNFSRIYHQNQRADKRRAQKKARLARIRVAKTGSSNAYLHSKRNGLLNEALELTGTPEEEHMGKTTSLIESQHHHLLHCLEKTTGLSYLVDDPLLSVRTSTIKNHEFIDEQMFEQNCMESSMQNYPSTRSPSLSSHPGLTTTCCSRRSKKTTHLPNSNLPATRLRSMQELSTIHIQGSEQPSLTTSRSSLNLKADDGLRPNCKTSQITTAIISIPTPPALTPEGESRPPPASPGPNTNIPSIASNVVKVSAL

[9] = Metabolic stability in Beagle dog liver microsomes assessed as half life; assay type: ADME, Canis lupus familiaris, Microsome; how it was run: as §1
Cytochrome P450 3A4 = Cytochrome P450 3A4 (Homo sapiens, UniProt P08684); test: Inhibition of CYP3A4 in human liver microsomes; assay type: ADME, Microsome
Chain of Cytochrome P450 3A4 (P08684 whole entry): as the sequence (P08684 whole entry) above
How it was run: (§3)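 Reversible inhibition assayed in human liver microsomes at 0.2 mg/mL protein with probe substrates. CYP3A4 used 2.5 μM midazolam and, separately, 50 μM testosterone. CYP2D6 used 10 μM bufuralol. CYP2C9 used 10 μM diclofenac. IC50 was determined.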

Cytochrome P450 2D6 = Cytochrome P450 2D6 (Homo sapiens, UniProt P10635); test: Inhibition of CYP2D6 in human liver microsomes; assay type: ADME, Microsome; how it was run: as §3
Chain of Cytochrome P450 2D6 (P10635 whole entry): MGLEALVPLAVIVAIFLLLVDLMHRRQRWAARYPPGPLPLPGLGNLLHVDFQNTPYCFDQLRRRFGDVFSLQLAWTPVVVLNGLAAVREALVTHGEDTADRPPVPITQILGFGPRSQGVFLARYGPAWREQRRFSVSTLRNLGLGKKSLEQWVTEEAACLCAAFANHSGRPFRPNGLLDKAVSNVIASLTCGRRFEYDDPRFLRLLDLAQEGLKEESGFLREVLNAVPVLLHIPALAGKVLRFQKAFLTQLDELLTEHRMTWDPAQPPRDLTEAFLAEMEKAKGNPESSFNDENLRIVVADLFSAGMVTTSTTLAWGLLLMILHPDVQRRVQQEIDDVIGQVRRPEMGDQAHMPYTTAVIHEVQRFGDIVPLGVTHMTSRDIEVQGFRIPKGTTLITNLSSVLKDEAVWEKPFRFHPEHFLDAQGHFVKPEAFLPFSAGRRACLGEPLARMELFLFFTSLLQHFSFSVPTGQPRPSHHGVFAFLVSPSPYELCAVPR

Cytochrome P450 2C9 = Cytochrome P450 2C9 (Homo sapiens, UniProt P11712); test: Inhibition of CYP2C9 in human liver microsomes; assay type: ADME, Microsome; how it was run: as §3
Chain of Cytochrome P450 2C9 (P11712 whole entry): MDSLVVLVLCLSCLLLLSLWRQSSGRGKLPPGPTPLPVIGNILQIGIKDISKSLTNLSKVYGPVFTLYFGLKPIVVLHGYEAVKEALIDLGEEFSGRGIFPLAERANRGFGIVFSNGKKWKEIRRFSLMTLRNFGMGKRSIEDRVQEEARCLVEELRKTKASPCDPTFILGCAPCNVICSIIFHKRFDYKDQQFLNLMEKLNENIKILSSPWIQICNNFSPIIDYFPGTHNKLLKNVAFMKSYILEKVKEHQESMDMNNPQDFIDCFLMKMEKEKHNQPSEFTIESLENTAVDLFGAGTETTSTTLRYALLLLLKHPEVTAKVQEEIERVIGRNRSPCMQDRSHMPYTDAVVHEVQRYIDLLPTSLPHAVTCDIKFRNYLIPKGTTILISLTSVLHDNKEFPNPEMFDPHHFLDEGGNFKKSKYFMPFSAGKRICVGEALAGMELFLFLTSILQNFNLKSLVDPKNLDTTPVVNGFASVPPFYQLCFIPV

[10] = Permeability from apical to basolateral side in human Caco-2 cells at pH 7.4; assay type: ADME, cell-based; settings: Caco-2, pH 7.4, read-out: permeability
How it was run: (§4)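 Caco-2 monolayers at pH 7.4. Bidirectional transport was measured from apical to basolateral and from basolateral to apical. Apparent permeability was reported in cm/s.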

[11] = Permeability from basolateral to apical side in human Caco-2 cells at pH 7.4; assay type: ADME, cell-based; settings: Caco-2, pH 7.4, read-out: permeability; how it was run: as §4
[12] = Protein binding in Beagle dog plasma by equilibrium dialysis; assay type: ADME, cell-free, Canis lupus familiaris; settings: read-out: PPB (converted)
How it was run: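 Tritium-labelled compound at 500 ng/mL in male beagle dog or male human plasma. Bound fraction was determined by equilibrium dialysis.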

[13] = Plasma clearance in Beagle dog at 3 mg/kg, iv; assay type: ADME, organism-based, Canis lupus familiaris; set-up: dose 3 mg/kg, route intravenous
How it was run: (§5)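 Male beagles; single 30 min intravenous infusion at 3 mg/kg. Plasma clearance, steady-state volume of distribution, elimination half-life and AUC were derived from the plasma concentration–time profile.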

[14] = Volume of distribution at steady state in Beagle dog at 3 mg/kg, iv; assay type: ADME, organism-based, Canis lupus familiaris; set-up: dose 3 mg/kg, route intravenous; settings: in vivo, read-out: Vdss; how it was run: as §5
[15] = Half life in Beagle dog at 3 mg/kg, iv; assay type: ADME, organism-based, Canis lupus familiaris; set-up: dose 3 mg/kg, route intravenous; settings: in vivo; how it was run: as §5
[16] = AUC in Beagle dog at 3 mg/kg, iv; assay type: ADME, organism-based, Canis lupus familiaris; set-up: dose 3 mg/kg, route intravenous; settings: plasma; how it was run: as §5
[17] = Cmax in Beagle dog at 3 mg/kg, po; assay type: ADME, organism-based, Canis lupus familiaris; set-up: dose 3 mg/kg, route oral; settings: in vivo
How it was run: (§6)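 Male beagles dosed orally at 3 mg/kg. Cmax, Tmax, half-life and AUC were taken from plasma levels.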

[18] = Tmax in Beagle dog at 3 mg/kg, po; assay type: ADME, organism-based, Canis lupus familiaris; set-up: dose 3 mg/kg, route oral; settings: in vivo; how it was run: as §6
[19] = Half life in Beagle dog at 3 mg/kg, po; assay type: ADME, organism-based, Canis lupus familiaris; set-up: dose 3 mg/kg, route oral; settings: in vivo; how it was run: as §6
[20] = AUC in Beagle dog at 3 mg/kg, po; assay type: ADME, organism-based, Canis lupus familiaris; set-up: dose 3 mg/kg, route oral; settings: plasma; how it was run: as §6
[21] = Oral bioavailability in Beagle dog at 3 mg/kg; assay type: ADME, organism-based, Canis lupus familiaris; settings: in vivo; how it was run: as §6
Canis familiaris [22] = test: Plasma concentration in Beagle dog at 1.9 mg/kg, iv; assay type: ADME, organism-based, Canis lupus familiaris; set-up: dose 1.9 mg/kg, route intravenous; settings: in vivo
Canis familiaris [23] = test: Plasma concentration in Beagle dog at 6.3 mg/kg, iv; assay type: ADME, organism-based, Canis lupus familiaris; set-up: dose 6.3 mg/kg, route intravenous; settings: in vivo
Canis familiaris [24] = organism: Canis familiaris; test: Antiarrhythmic activity in Beagle dog prolongation of atrial effective refractory period at steady state plasma concentrations of 4.6 uM; assay type: functional, Canis lupus familiaris, Heart
Canis familiaris [25] = organism: Canis familiaris; test: Antiarrhythmic activity in Beagle dog prolongation of atrial effective refractory period at steady state plasma concentrations of 23 uM; assay type: functional, Canis lupus familiaris, Heart
Canis familiaris [26] = test: Antiarrhythmic activity in Beagle dog atrial/ventricular tachypacing model assessed as decrease in atrial fibrillation at 3 mg/kg, po after 5 to 10 mins; assay type: functional, Canis lupus familiaris, Heart; set-up: scale not given: the % may be the effect or the level left
Canis familiaris [27] = test: Antiarrhythmic activity in Beagle dog atrial/ventricular tachypacing model assessed as decrease in atrial fibrillation at 3 mg/kg, po; assay type: functional, Canis lupus familiaris, Heart; set-up: scale not given: the % may be the effect or the level left
Canis familiaris [28] = test: Antiarrhythmic activity in Beagle dog atrial/ventricular tachypacing model assessed as decrease in total atrial fibrillation at 3 mg/kg, po; assay type: functional, Canis lupus familiaris, Heart; set-up: scale not given: the % may be the effect or the level left
[29] = target: Voltage-dependent L-type calcium channel subunit alpha-1D (Homo sapiens, UniProt Q01668); test: Inhibition of Cav1.3 expressed in HEK cells by patch-clamp technique
[30] = target: Voltage-dependent L-type calcium channel subunit alpha-1C (Homo sapiens, UniProt Q13936); test: Inhibition of Cav1.2 expressed in HEK cells by patch-clamp technique

## COc1ccc(CCN2C(=O)N(NS(C)(=O)=O)C[C@H]2c2ccc(OC)cc2)cc1
[1]
  IC50: 480 nM
[2]
  IC50: 15.1 µM
[3]
  solubility: 65 µg/mL (≈ 155 µM)
[4]
  half-life: 30 min
CYP3A4
  inhibition at 3 µM: 45%
[5]
  IC50: > 30 µM
[6]
  IC50: 2660 nM
[7]
  IC50: 1410 nM
[8]
  IC50: 3.87 µM
[9]
  half-life: 11 min
Cytochrome P450 3A4
  IC50: 37 µM
Cytochrome P450 2D6
  IC50: 180 µM
Cytochrome P450 2C9
  IC50: 47 µM
[10]
  Papp A→B: 40 ×10⁻⁶ cm/s
[11]
  Papp B→A: 39 ×10⁻⁶ cm/s
[12]
  fraction unbound: 0.1
[13]
  clearance: 23 mL/min/kg
[14]
  Vd: 2.2 L/kg
[15]
  half-life: 72 min
[16]
  AUC: 2410 ng·h/mL
[17]
  Cmax: 469 ng/mL
[18]
  Tmax: 1 h
[19]
  half-life: 102 min
[20]
  AUC: 1990 ng·h/mL
[21]
  bioavailability: 82%
Canis familiaris [22]
  concentration: 4.6 µM
Canis familiaris [23]
  concentration: 23 µM
Canis familiaris [24]
  Activity: 12%
Canis familiaris [25]
  Activity: 17%
Canis familiaris [26]
  Activity: 63%
Canis familiaris [27]
  Activity: 55%
Canis familiaris [28]
  Activity: 52%
[29]
  IC50: 23.4 µM
[30]
  IC50: > 30 µM

## COc1ccc(CCN2C(=O)N(NS(=O)(=O)Cc3ccccc3)C[C@@H]2c2ccc(OC)cc2)cc1
[1]
  IC50: 340 nM
[2]
  IC50: 4.4 µM
[3]
  solubility: 1 µg/mL (≈ 2.02 µM)
[4]
  half-life: 3 min
CYP3A4
  inhibition at 3 µM: 82%

## COc1ccc(CCN2C(=O)N(NS(C)(=O)=O)CC2c2ccc(C)cc2)cc1 (centres undefined)
[1]
  IC50: 240 nM
[2]
  IC50: 11.2 µM
[3]
  solubility: 42 µg/mL (≈ 104 µM)
[4]
  half-life: 18 min
CYP3A4
  inhibition at 3 µM: 58%

## COc1ccc(CCN2C(=O)N(NS(C)(=O)=O)CC2c2ccc(C(F)(F)F)cc2)cc1 (centres undefined)
[1]
  IC50: 250 nM
[2]
  IC50: 9.1 µM
[3]
  solubility: 13 µg/mL (≈ 28.4 µM)
[4]
  half-life: 30 min
CYP3A4
  inhibition at 3 µM: 67%
